ChEMBL document CHEMBL5058577, “EUbOPEN Chemogenomics Library 2 (Multiplex)” (2022)

System: HEK-293T
Test: Multiplex assay against HEK293T
Format: toxicity, cell-based
Conditions: human
Outline: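 Hoechst33342, BioTracker Green Microtubule Cytoskeleton Dye, MitoTracker Red and Annexin V Alexa Fluor 680 were added to live cells at seeding, and imaging on a CQ1 microscope at 37°C and 5% CO2 followed compound addition. Gating by CellPathfinder machine learning separated cells into Hoechst high-intensity objects or normal cells, then normal cells into healthy, pyknosed or fragmented nuclei, then pyknosed cells into mitotic or apoptotic. Per cents of healthy-nucleus cells are reported for the tubulin, mitochondrial-mass and membrane-permeability phenotypes.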

[1] = 12 h, 1 µM, compound concentration 1 uM, replicate 1
[2] = 12 h, 1 µM, compound concentration 1 uM, replicate 2
[3] = 12 h, 10 µM, compound concentration 10 uM, replicate 1
[4] = 12 h, 10 µM, compound concentration 10 uM, replicate 2
[5] = 24 h, 1 µM, compound concentration 1 uM, replicate 1
[6] = 24 h, 1 µM, compound concentration 1 uM, replicate 2
[7] = 24 h, 10 µM, compound concentration 10 uM, replicate 1
[8] = 24 h, 10 µM, compound concentration 10 uM, replicate 2
[9] = 48 h, 1 µM, compound concentration 1 uM, replicate 1
[10] = 48 h, 1 µM, compound concentration 1 uM, replicate 2
[11] = 48 h, 10 µM, compound concentration 10 uM, replicate 1
[12] = 48 h, 10 µM, compound concentration 10 uM, replicate 2

Structure (SMILES): Cc1cccc(NC(=O)CN2CCC(c3ccccn3)CC2)c1.Cl.Cl
- Population Apoptotic (%) [1]: 34%
- Population Fragmented Nuclei (%) [1]: 7%
- Population Healthy Nuclei (%) [1]: 76%
- Population Hoechst High Intensity Objects (%) [1]: 5%
- Population Membrane Permeable-Phenotype (%) [1]: 0%
- Population Mitochondria Different-Phenotype (%) [1]: 54%
- Population Mitotic Cells (%) [1]: 65%
- Population Normal (%) [1]: 94%
- Population Pyknosed Nuclei (%) [1]: 15%
- Population Tubulin-Different-Phenotype (%) [1]: 33%
- Total Cell Count [1]: 348
- Population Apoptotic (%) [2]: 46%
- Population Fragmented Nuclei (%) [2]: 5%
- Population Healthy Nuclei (%) [2]: 82%
- Population Hoechst High Intensity Objects (%) [2]: 3%
- Population Mitotic Cells (%) [2]: 53%
- Population Normal (%) [2]: 96%
- Population Pyknosed Nuclei (%) [2]: 11%
- Population Tubulin-Different-Phenotype (%) [2]: 22%
- Total Cell Count [2]: 277
- Population Apoptotic (%) [3]: 61%
- Population Fragmented Nuclei (%) [3]: 6%
- Population Healthy Nuclei (%) [3]: 71%
- Population Hoechst High Intensity Objects (%) [3]: 9%
- Population Membrane Permeable-Phenotype (%) [3]: 0%
- Population Mitochondria Different-Phenotype (%) [3]: 63%
- Population Mitotic Cells (%) [3]: 38%
- Population Normal (%) [3]: 90%
- Population Pyknosed Nuclei (%) [3]: 21%
- Population Tubulin-Different-Phenotype (%) [3]: 50%
- Total Cell Count [3]: 291
- Population Apoptotic (%) [4]: 43%
- Population Fragmented Nuclei (%) [4]: 10%
- Population Healthy Nuclei (%) [4]: 70%
- Population Hoechst High Intensity Objects (%) [4]: 14%
- Population Mitochondria Different-Phenotype (%) [4]: 79%
- Population Mitotic Cells (%) [4]: 56%
- Population Normal (%) [4]: 85%
- Population Pyknosed Nuclei (%) [4]: 18%
- Population Tubulin-Different-Phenotype (%) [4]: 35%
- Total Cell Count [4]: 273
- Population Apoptotic (%) [5]: 32%
- Population Fragmented Nuclei (%) [5]: 8%
- Population Healthy Nuclei (%) [5]: 81%
- Population Hoechst High Intensity Objects (%) [5]: 3%
- Population Membrane Permeable-Phenotype (%) [5]: 0%
- Population Mitochondria Different-Phenotype (%) [5]: 30%
- Population Mitotic Cells (%) [5]: 67%
- Population Normal (%) [5]: 96%
- Population Pyknosed Nuclei (%) [5]: 9%
- Population Tubulin-Different-Phenotype (%) [5]: 22%
- Total Cell Count [5]: 451
- Population Apoptotic (%) [6]: 45%
- Population Fragmented Nuclei (%) [6]: 10%
- Population Healthy Nuclei (%) [6]: 79%
- Population Hoechst High Intensity Objects (%) [6]: 4%
- Population Mitochondria Different-Phenotype (%) [6]: 44%
- Population Mitotic Cells (%) [6]: 54%
- Population Normal (%) [6]: 95%
- Population Pyknosed Nuclei (%) [6]: 10%
- Population Tubulin-Different-Phenotype (%) [6]: 18%
- Total Cell Count [6]: 339
- Population Apoptotic (%) [7]: 59%
- Population Fragmented Nuclei (%) [7]: 8%
- Population Healthy Nuclei (%) [7]: 74%
- Population Hoechst High Intensity Objects (%) [7]: 7%
- Population Membrane Permeable-Phenotype (%) [7]: 0%
- Population Mitochondria Different-Phenotype (%) [7]: 60%
- Population Mitotic Cells (%) [7]: 40%
- Population Normal (%) [7]: 92%
- Population Pyknosed Nuclei (%) [7]: 17%
- Population Tubulin-Different-Phenotype (%) [7]: 38%
- Total Cell Count [7]: 350
- Population Apoptotic (%) [8]: 50%
- Population Fragmented Nuclei (%) [8]: 11%
- Population Healthy Nuclei (%) [8]: 75%
- Population Mitochondria Different-Phenotype (%) [8]: 64%
- Population Mitotic Cells (%) [8]: 50%
- Population Pyknosed Nuclei (%) [8]: 13%
- Population Tubulin-Different-Phenotype (%) [8]: 26%
- Total Cell Count [8]: 348
- Population Apoptotic (%) [9]: 30%
- Population Fragmented Nuclei (%) [9]: 13%
- Population Healthy Nuclei (%) [9]: 76%
- Population Hoechst High Intensity Objects (%) [9]: 2%
- Population Membrane Permeable-Phenotype (%) [9]: 0%
- Population Mitochondria Different-Phenotype (%) [9]: 25%
- Population Mitotic Cells (%) [9]: 69%
- Population Normal (%) [9]: 97%
- Population Pyknosed Nuclei (%) [9]: 9%
- Population Tubulin-Different-Phenotype (%) [9]: 21%
- Total Cell Count [9]: 688
- Population Apoptotic (%) [10]: 46%
- Population Fragmented Nuclei (%) [10]: 8%
- Population Healthy Nuclei (%) [10]: 83%
- Population Hoechst High Intensity Objects (%) [10]: 4%
- Population Mitochondria Different-Phenotype (%) [10]: 24%
- Population Mitotic Cells (%) [10]: 53%
- Population Normal (%) [10]: 95%
- Population Pyknosed Nuclei (%) [10]: 8%
- Population Tubulin-Different-Phenotype (%) [10]: 13%
- Total Cell Count [10]: 524
- Population Apoptotic (%) [11]: 46%
- Population Fragmented Nuclei (%) [11]: 13%
- Population Healthy Nuclei (%) [11]: 75%
- Population Hoechst High Intensity Objects (%) [11]: 4%
- Population Membrane Permeable-Phenotype (%) [11]: 0%
- Population Mitochondria Different-Phenotype (%) [11]: 45%
- Population Mitotic Cells (%) [11]: 53%
- Population Normal (%) [11]: 95%
- Population Pyknosed Nuclei (%) [11]: 10%
- Population Tubulin-Different-Phenotype (%) [11]: 26%
- Total Cell Count [11]: 515
- Population Apoptotic (%) [12]: 48%
- Population Fragmented Nuclei (%) [12]: 16%
- Population Healthy Nuclei (%) [12]: 76%
- Population Hoechst High Intensity Objects (%) [12]: 2%
- Population Mitochondria Different-Phenotype (%) [12]: 37%
- Population Mitotic Cells (%) [12]: 51%
- Population Normal (%) [12]: 97%
- Population Pyknosed Nuclei (%) [12]: 7%
- Population Tubulin-Different-Phenotype (%) [12]: 20%
- Total Cell Count [12]: 544
